The source of these data is ChEMBL document CHEMBL1142648, “Enhancement in antimicrobial activity of 2-(phenyl)-3-(2-butyl-4-chloro-1H-imidazolyl)-5-butylate isoxazolidine” (2005).

Values after ≈ are worked out from the molar mass of the structure shown.

For one assay, the system named is Staphylococcus aureus. In words: Minimum inhibitory concentration against Staphylococcus aureus. Type of assay: functional. The gist of the method:
(§1)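 Broth tube dilution in brain heart infusion broth, 5 mL final volume. Compounds were dissolved in DMSO, diluted 1:9 with water, then serially diluted in medium. Cells were added at a final 2 × 10^3 CFU/mL and incubated at 37 °C for 24 h. Turbidity was read at 640 nm. MIC is the lowest concentration with no growth, confirmed by spreading 10 µL of clear tubes on BHI agar.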

A further assay concerns Escherichia coli. In words: Minimum inhibitory concentration against Escherichia coli. Type of assay: functional. The procedure, abridged: as §1
Another assay has as its system Aspergillus niger. The assay is described as follows: Minimum inhibitory concentration against Aspergillus niger. It counts as functional. The gist of the method:
(§2)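 Fungal MIC by tube dilution in potato dextrose broth, 5 mL final volume. Compounds were taken up in DMSO, diluted 1:9 with water, then serially diluted in medium. Spore suspension was added at a final 2 × 10^3 CFU/mL and incubated at 28 °C for 48 h. Absorbance was read at 640 nm. MIC is the lowest no-growth concentration, checked by subculturing 10 µL onto potato dextrose agar and examining under a microscope.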

For another assay, the system named is Bacillus subtilis. In words: Minimum inhibitory concentration against Bacillus subtilis. It counts as functional. The gist of the method:
as §1

A further assay concerns Fusarium verticillioides. In words: Minimum inhibitory concentration against Fusarium moniliforme. Type of assay: functional. The gist of the method:
as §2

The subject of a further assay is Cephalosporium. The assay is described as follows: Minimum inhibitory concentration against Cephalosporium acremonium. Type of assay: functional, Hapsidospora chrysogena. The procedure, abridged: as §2
[1] abbreviates: Staphylococcus aureus, read-out: MIC.
The mark [2] stands for this setting: Escherichia coli, read-out: MIC.
Where [3] appears, read: Bacillus subtilis, read-out: MIC.

Usually MIC stands for the lowest concentration found to suppress growth. As for `CCCCOC(=O)[C@H]1C[C@@H](c2[nH]c(CCCC)nc2Cl)N(c2ccccc2)O1` (stereo in doubt; A), the minimal inhibitory concentration (MIC) in the assay on Staphylococcus aureus (setting [1]) was 7 µg/mL (≈ 17.2 µM); with Escherichia coli (setting [2]) it was 10 µg/mL (≈ 24.6 µM); against Aspergillus niger it was 14 µg/mL (≈ 34.5 µM); in the assay with Bacillus subtilis (setting [3]), 7 µg/mL (≈ 17.2 µM); against Fusarium verticillioides it was 13 µg/mL (≈ 32 µM); against Cephalosporium, 11 µg/mL (≈ 27.1 µM).

Regarding `CCCCOC(=O)[C@H]1C[C@@H](c2[nH]c(CCCC)nc2Cl)N(c2ccccc2)O1` (stereo in doubt; B), the minimum inhibitory concentration (MIC) was 8 µg/mL (≈ 19.7 µM) with Staphylococcus aureus; 11 µg/mL (≈ 27.1 µM) in the assay on Escherichia coli; 36 µg/mL (≈ 88.7 µM) against Aspergillus niger; 7 µg/mL (≈ 17.2 µM) against Bacillus subtilis; 28 µg/mL (≈ 69 µM) in the assay with Fusarium verticillioides; 33 µg/mL (≈ 81.3 µM) with Cephalosporium.

As for `CN[C@@H]1[C@H](O[C@H]2[C@H](O[C@H]3[C@H](O)[C@@H](O)[C@H](N=C(N)N)[C@@H](O)[C@@H]3N=C(N)N)O[C@@H](C)[C@]2(O)C=O)O[C@@H](CO)[C@H](O)[C@H]1O` [STREPTOMYCIN], the minimal inhibitory concentration (MIC) is 3 µg/mL (≈ 5.16 µM) with Staphylococcus aureus (setting [1]), 6 µg/mL (≈ 10.3 µM) in the assay on Escherichia coli (setting [2]) and 3 µg/mL (≈ 5.16 µM) with Bacillus subtilis (setting [3]).

For NYSTATIN, the figures for the MIC against Aspergillus niger, with Fusarium verticillioides and in the assay on Cephalosporium (Hapsidospora chrysogena) were 12 µg/mL, 14 µg/mL and 11 µg/mL, respectively.
